Source: ChEMBL document CHEMBL1629686, “Substrate selectivity and a novel role in inhibitor discrimination by residue 237 in the KPC-2 beta-lactamase” (Antimicrob Agents Chemother, 2010)
≈ marks a conversion by molar mass, not a printed value.

Legend:
Klebsiella pneumoniae [1] = assay: Antimicrobial activity against Klebsiella pneumoniae 1534 expressing beta-lactamase KPC-2 by agar dilution method; format: functional
Summary of the method: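 MICs were determined by LB agar dilution following CLSI criteria, with a Steers replicator. […] Piperacillin-tazobactam was kept at an 8:1 ratio.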

Escherichia coli [2] = assay: Antimicrobial activity against Escherichia coli DH10B harboring plasmid pBR322-catI carrying beta-lactamase KPC-2 by agar dilution method; format: functional; conditions: K-12 DH10B
Summary of the method: (§1)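 LB agar dilution MICs followed CLSI criteria, with inocula applied by Steers replicator. […] Piperacillin-tazobactam was tested at an 8:1 ratio. Wild-type and mutant blaKPC-2 were carried on pBC SK(+), or wild type on pBR322-catI, in E. coli DH10B.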

Escherichia coli [3] = assay: Antimicrobial activity against Escherichia coli DH10B harboring plasmid pBC SK(+) carrying wild type beta-lactamase KPC-2 by agar dilution method; format: functional; conditions: K-12 DH10B; summary of the method: as §1
Escherichia coli [4] = assay: Antimicrobial activity against Escherichia coli DH10B harboring beta-lactamase KPC-2 T237A mutant by agar dilution method; format: functional; conditions: K-12 DH10B; summary of the method: as §1
Escherichia coli [5] = assay: Antimicrobial activity against Escherichia coli DH10B harboring beta-lactamase KPC-2 T237G mutant by agar dilution method; format: functional; conditions: K-12 DH10B; summary of the method: as §1
Escherichia coli [6] = assay: Antimicrobial activity against Escherichia coli DH10B harboring beta-lactamase KPC-2 T237G mutant by agar dilution method in presence of beta-lactamase inhibitor clavulanic acid; format: functional; conditions: K-12 DH10B
Summary of the method: (§2)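 LB agar dilution MICs per CLSI criteria, inoculated with a Steers replicator. […] Strains: E. coli DH10B alone, DH10B carrying empty pBC SK(+), or DH10B carrying pBC SK(+)-blaKPC-2 position 237 variants made by site-saturation mutagenesis and confirmed by sequencing. Plasmid selection used 20 mg/liter chloramphenicol.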

Escherichia coli [7] = assay: Antimicrobial activity against Escherichia coli DH10B harboring beta-lactamase KPC-2 T237I mutant by agar dilution method; format: functional; conditions: K-12 DH10B; summary of the method: as §1
Escherichia coli [8] = assay: Antimicrobial activity against Escherichia coli DH10B harboring beta-lactamase KPC-2 T237I mutant by agar dilution method in presence of beta-lactamase inhibitor Sulbactam; format: functional; conditions: K-12 DH10B
Summary of the method: (§3)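 LB agar dilution MICs by CLSI criteria, applied with a Steers replicator. […] Hosts were E. coli DH10B carrying pBC SK(+) with wild-type blaKPC-2 or a position 237 variant.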

Escherichia coli [9] = assay: Antimicrobial activity against Escherichia coli DH10B harboring beta-lactamase KPC-2 T237L mutant by agar dilution method; format: functional; conditions: K-12 DH10B; summary of the method: as §1
Escherichia coli [10] = assay: Antimicrobial activity against Escherichia coli DH10B harboring beta-lactamase KPC-2 T237M mutant by agar dilution method; format: functional; conditions: K-12 DH10B; summary of the method: as §1
Escherichia coli [11] = assay: Antimicrobial activity against Escherichia coli DH10B harboring beta-lactamase KPC-2 T237V mutant by agar dilution method; format: functional; conditions: K-12 DH10B; summary of the method: as §1
Escherichia coli [12] = assay: Antimicrobial activity against Escherichia coli DH10B harboring beta-lactamase KPC-2 T237V mutant by agar dilution method in presence of beta-lactamase inhibitor Sulbactam; format: functional; conditions: K-12 DH10B; summary of the method: as §3
Escherichia coli [13] = assay: Antimicrobial activity against Escherichia coli DH10B harboring beta-lactamase KPC-2 T237F mutant by agar dilution method; format: functional; conditions: K-12 DH10B; summary of the method: as §1
Escherichia coli [14] = assay: Antimicrobial activity against Escherichia coli DH10B harboring beta-lactamase KPC-2 T237W mutant by agar dilution method; format: functional; conditions: K-12 DH10B; summary of the method: as §1
Escherichia coli [15] = assay: Antimicrobial activity against Escherichia coli DH10B harboring beta-lactamase KPC-2 T237W mutant by agar dilution method in presence of beta-lactamase inhibitor Sulbactam; format: functional; conditions: K-12 DH10B; summary of the method: as §3
Escherichia coli [16] = assay: Antimicrobial activity against Escherichia coli DH10B harboring beta-lactamase KPC-2 T237Y mutant by agar dilution method; format: functional; conditions: K-12 DH10B; summary of the method: as §1
Escherichia coli [17] = assay: Antimicrobial activity against Escherichia coli DH10B harboring beta-lactamase KPC-2 T237C mutant by agar dilution method; format: functional; conditions: K-12 DH10B; summary of the method: as §1
Escherichia coli [18] = assay: Antimicrobial activity against Escherichia coli DH10B harboring beta-lactamase KPC-2 T237N mutant by agar dilution method; format: functional; conditions: K-12 DH10B; summary of the method: as §1
Escherichia coli [19] = assay: Antimicrobial activity against Escherichia coli DH10B harboring beta-lactamase KPC-2 T237N mutant by agar dilution method in presence of beta-lactamase inhibitor clavulanic acid; format: functional; conditions: K-12 DH10B; summary of the method: as §3
Escherichia coli [20] = assay: Antimicrobial activity against Escherichia coli DH10B harboring beta-lactamase KPC-2 T237N mutant by agar dilution method in presence of beta-lactamase inhibitor Sulbactam; format: functional; conditions: K-12 DH10B; summary of the method: as §3
Escherichia coli [21] = assay: Antimicrobial activity against Escherichia coli DH10B harboring beta-lactamase KPC-2 T237P mutant by agar dilution method; format: functional; conditions: K-12 DH10B; summary of the method: as §1
Escherichia coli [22] = assay: Antimicrobial activity against Escherichia coli DH10B harboring beta-lactamase KPC-2 T237Q mutant by agar dilution method; format: functional; conditions: K-12 DH10B; summary of the method: as §1
Escherichia coli [23] = assay: Antimicrobial activity against Escherichia coli DH10B harboring beta-lactamase KPC-2 T237S mutant by agar dilution method; format: functional; conditions: K-12 DH10B; summary of the method: as §1
Escherichia coli [24] = assay: Antimicrobial activity against Escherichia coli DH10B harboring beta-lactamase KPC-2 T237D mutant by agar dilution method; format: functional; conditions: K-12 DH10B; summary of the method: as §1
Escherichia coli [25] = assay: Antimicrobial activity against Escherichia coli DH10B harboring beta-lactamase KPC-2 T237E mutant by agar dilution method; format: functional; conditions: K-12 DH10B; summary of the method: as §1
Escherichia coli [26] = assay: Antimicrobial activity against Escherichia coli DH10B harboring beta-lactamase KPC-2 T237H mutant by agar dilution method; format: functional; conditions: K-12 DH10B; summary of the method: as §1
Escherichia coli [27] = assay: Antimicrobial activity against Escherichia coli DH10B harboring beta-lactamase KPC-2 T237K mutant by agar dilution method; format: functional; conditions: K-12 DH10B; summary of the method: as §1
Escherichia coli [28] = assay: Antimicrobial activity against Escherichia coli DH10B harboring beta-lactamase KPC-2 T237R mutant by agar dilution method; format: functional; conditions: K-12 DH10B; summary of the method: as §1
Escherichia coli [29] = assay: Antimicrobial activity against Escherichia coli DH10B by agar dilution method; format: functional; conditions: K-12 DH10B; summary of the method: as §1
Escherichia coli [30] = assay: Antimicrobial activity against Escherichia coli DH10B by agar dilution method in presence of beta-lactamase inhibitor clavulanic acid; format: functional; conditions: K-12 DH10B; summary of the method: as §2
Escherichia coli [31] = assay: Antimicrobial activity against Escherichia coli DH10B harboring plasmid […] by agar dilution method; format: functional; conditions: K-12 DH10B; summary of the method: as §1
Klebsiella pneumoniae [32] = assay: Ratio of Kcat/Km for Klebsiella pneumoniae 1534 beta-lactamase KPC-2 T237S mutant by spectrophotometric analysis
Summary of the method: (§4)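 Purified KPC-2 variant enzymes (periplasmic lysate from E. coli, preparative isoelectric focusing). Hydrolysis followed by diode-array spectrophotometry in 10 mM PBS, pH 7.4, room temperature. Enzyme at 10 nM with substrate in molar excess for pseudo-first-order conditions. Vmax and Km came from a nonlinear least-squares Michaelis-Menten fit.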

Klebsiella pneumoniae [33] = assay: Ratio of Kcat/Km for Klebsiella pneumoniae 1534 beta-lactamase KPC-2 T237A mutant by spectrophotometric analysis; summary of the method: as §4
Escherichia coli [34] = assay: Antimicrobial activity against Escherichia coli DH10B harboring plasmid pBR322-catI carrying beta-lactamase KPC-2 by agar dilution method in presence of beta-lactamase inhibitor Tazobactam; format: functional; conditions: K-12 DH10B
Summary of the method: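 LB agar dilution MIC following CLSI criteria, inoculated with a Steers replicator. Tested as piperacillin-tazobactam at a fixed 8:1 ratio.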

Escherichia coli [35] = assay: Antimicrobial activity against Escherichia coli DH10B harboring beta-lactamase KPC-2 T237W mutant by agar dilution method in presence of beta-lactamase inhibitor Tazobactam; format: functional; conditions: K-12 DH10B
Summary of the method: (§5)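 LB agar dilution MICs by CLSI criteria, inoculated with a Steers replicator. […] Strains were E. coli DH10B with or without pBC SK(+) carrying wild-type blaKPC-2 or a position 237 variant.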

Escherichia coli [36] = assay: Antimicrobial activity against Escherichia coli DH10B harboring beta-lactamase KPC-2 T237C mutant by agar dilution method in presence of beta-lactamase inhibitor Tazobactam; format: functional; conditions: K-12 DH10B; summary of the method: as §5
Escherichia coli [37] = assay: Antimicrobial activity against Escherichia coli DH10B harboring beta-lactamase KPC-2 T237S mutant by agar dilution method in presence of beta-lactamase inhibitor Tazobactam; format: functional; conditions: K-12 DH10B; summary of the method: as §5

SMILES	MIC (Klebsiella pneumoniae [1]) [µg/mL]	MIC (Escherichia coli [2]) [µg/mL]	MIC (Escherichia coli [3]) [µg/mL]	MIC (Escherichia coli [4]) [µg/mL]	MIC (Escherichia coli [5]) [µg/mL]	MIC (Escherichia coli [7]) [µg/mL]	MIC (Escherichia coli [9]) [µg/mL]	MIC (Escherichia coli [10]) [µg/mL]	MIC (Escherichia coli [11]) [µg/mL]	MIC (Escherichia coli [13]) [µg/mL]	MIC (Escherichia coli [14]) [µg/mL]	MIC (Escherichia coli [16]) [µg/mL]	MIC (Escherichia coli [17]) [µg/mL]	MIC (Escherichia coli [18]) [µg/mL]	MIC (Escherichia coli [21]) [µg/mL]	MIC (Escherichia coli [22]) [µg/mL]	MIC (Escherichia coli [23]) [µg/mL]	MIC (Escherichia coli [24]) [µg/mL]	MIC (Escherichia coli [25]) [µg/mL]	MIC (Escherichia coli [26]) [µg/mL]	other results
CC1(C)S[C@@H]2[C@H](NC(=O)[C@H](N)c3ccccc3)C(=O)N2[C@H]1C(=O)O [AMPICILLIN]	8190 (≈ 23400 µM)	4100 (≈ 11700 µM)	256 (≈ 733 µM)	256 (≈ 733 µM)	128 (≈ 366 µM)	64 (≈ 183 µM)	64 (≈ 183 µM)	128 (≈ 366 µM)	128 (≈ 366 µM)	16 (≈ 45.8 µM)	16 (≈ 45.8 µM)	16 (≈ 45.8 µM)	4 (≈ 11.4 µM)	32 (≈ 91.6 µM)	1 (≈ 2.86 µM)	256 (≈ 733 µM)	512 (≈ 1470 µM)	16 (≈ 45.8 µM)	32 (≈ 91.6 µM)	64 (≈ 183 µM)	MIC (Escherichia coli [6]): 1 µg/mL; MIC (Escherichia coli [8]): 16 µg/mL; MIC (Escherichia coli [12]): 32 µg/mL; MIC (Escherichia coli [15]): 8 µg/mL; MIC (Escherichia coli [19]): 4 µg/mL; MIC (Escherichia coli [20]): 8 µg/mL; MIC (Escherichia coli [27]): 1 µg/mL (≈ 2.86 µM); MIC (Escherichia coli [28]): 4 µg/mL (≈ 11.4 µM); MIC (Escherichia coli [29]): 1 µg/mL (≈ 2.86 µM); MIC (Escherichia coli [30]): 1 µg/mL; MIC (Escherichia coli [31]): 1 µg/mL (≈ 2.86 µM)
CCN1CCN(C(=O)N[C@@H](C(=O)N[C@@H]2C(=O)N3[C@@H]2SC(C)(C)[C@@H]3C(=O)O)c2ccccc2)C(=O)C1=O [PIPERACILLIN]	1020 (≈ 1980 µM)	1020 (≈ 1980 µM)	128 (≈ 247 µM)	64 (≈ 124 µM)	16 (≈ 30.9 µM)	8 (≈ 15.5 µM)	16 (≈ 30.9 µM)	32 (≈ 61.8 µM)	16 (≈ 30.9 µM)	4 (≈ 7.73 µM)	8 (≈ 15.5 µM)	4 (≈ 7.73 µM)	4 (≈ 7.73 µM)	8 (≈ 15.5 µM)	1 (≈ 1.93 µM)	64 (≈ 124 µM)	128 (≈ 247 µM)	4 (≈ 7.73 µM)	8 (≈ 15.5 µM)	8 (≈ 15.5 µM)	kcat/Km (Klebsiella pneumoniae [32]): 7e+06 M⁻¹ s⁻¹; kcat/Km (Klebsiella pneumoniae [33]): 3.5e+06 M⁻¹ s⁻¹; MIC (Escherichia coli [34]): 64 µg/mL; MIC (Escherichia coli [35]): 1 µg/mL; MIC (Escherichia coli [36]): 0.5 µg/mL; MIC (Escherichia coli [37]): 8 µg/mL; MIC (Escherichia coli [27]): 1 µg/mL (≈ 1.93 µM); MIC (Escherichia coli [28]): 4 µg/mL (≈ 7.73 µM); MIC (Escherichia coli [29]): 2 µg/mL (≈ 3.86 µM); MIC (Escherichia coli [31]): 2 µg/mL (≈ 3.86 µM)
